Assay: Toxicity liver stage against HepG2, at 10uM
Type: cell-based
Design: test concentration 10 uM, cell line HepG2-A16-CD81EGFP
Settings: human, HepG2-A16-CD81EGFP cells; read-out: INHIBITION
Outline: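 Uninfected HepG2-A16-CD81EGFP cells, 3 × 10^3 per well, 1536-well, plated on prespotted compound at 10 μM final, parasite-free screening media added to match infected plates; puromycin 10 μM positive, DMSO 0.5% negative; run in parallel with 48 h PbLuc assay at 37 °C, 5% CO2; viability by CellTiter-Glo luminescence, normalized to controls.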

Compound	cytotoxicity at 10 µM [%]
CN(CC1CCOCC1)C(C(=O)O)c1cccc(F)c1F (stereo unspecified)	6.89
COc1cccc(Cn2ncc(N(C)CCc3ccccc3)cc2=O)c1	2.93
CCSCCC(=O)N1CCc2[nH]nc(COc3ccccc3)c2C1	-2.19
O=C(COc1cccnc1)NCc1nncn1C1CCCCC1	3.46
O=C(Nc1ccccn1)c1nc(N2CCCC2)ncc1Cl	-8.77
CC(C)[C@@H]1CN(CC(=O)NCc2ccco2)C[C@H]1NS(=O)(=O)N(C)C	6.11
Cc1cc(N2CCC(O)CC2)nc(C)n1	-74.7
Cn1nc(N2CCCC(C(=O)Nc3nccs3)C2)ccc1=O (stereo unspecified)	3.19
CC(C)(C)C(=O)NCC(=O)Nc1cccnc1	-4.96
COCC(=O)N1C[C@@H](O)[C@H](N2CCN(c3ccccc3)CC2)C1	2.7
Cc1noc(C2CCN(C(=O)C3CCCO3)CC2)n1 (stereo unspecified)	3.95
COc1ccccc1CN1CC(O)CN(C(=O)OCC(C)C)CC1=O (stereo unspecified)	-6.19
c1cncc(N2CCCC3(CN(Cc4cccs4)CCO3)C2)c1 (stereo unspecified)	11.5
CCC(C)NC(=O)Nc1cccc(OC)c1 (stereo unspecified)	0.554
CCc1ccc(CCNc2ncnc3c2CCN(C(=O)C2CC2)C3)cc1	36.9
O=S(=O)(Cc1ccccc1CN1CCOCC(O)C1)c1ccccc1 (stereo unspecified)	-22.8
Cn1c(CO)cnc1SC(C(=O)NC1CC1)c1ccccc1 (stereo unspecified)	-56
CN(Cc1ccc2nsnc2c1)CC1(O)CCNC1 (stereo unspecified)	-11.7
CNc1cc(N2CCCC2CNCc2cccs2)ncn1 (stereo unspecified)	-12.3

Compound	cytotoxicity at 10 µM [%]
CC1CN(C)c2ccccc2CN1C(=O)c1cc[nH]c(=O)c1 (stereo unspecified)	4.96
Fc1ccc(CN2CCC3(CC2)CCN(c2ncccn2)CC3)cc1	-73.7
COCCN1CCC(NCc2cccc(F)c2)C1 (stereo unspecified)	-8.85
O=C(NCc1ccco1)[C@H]1COC[C@H]2CN(Cc3ccccn3)C[C@H]21	-72.4
CN(C)c1ccc(C(=O)N2CCC(c3cc4cnccc4[nH]3)CC2)cc1	1.12
CC(=O)CCCC(=O)N(Cc1ccsc1)CC(C)C	-50.3
N#CC1CCN(C(=O)CN2CC(c3ccccc3)CC2=O)CC1 (stereo unspecified)	-0.745
O=C(NCc1cccnc1)N1CCc2ncnc(NC3CC3)c2CC1	-107
c1cnc2[nH]c(C3CCNCC3)c(CN3CCOCC3)c2c1	1.82
CC(C)(O)CN1CCN(C(=O)c2cc(Cl)cc3cccnc23)CC1	-7.93
CCN(CC)c1ncc(Cl)c(C(=O)NC2CC2)n1	-33.5
CNCC(=O)Nc1cccc(-c2cnc(NCCS(C)(=O)=O)nc2)c1	-1.31
O=S(=O)(c1ccc(-c2nc3c([nH]2)CCNC3)cc1)N1CCCC1	-2.09
Cc1ccc(CN(Cc2nc3c(cnn3C)c(=O)[nH]2)C(C)C)s1	-5.48
O[C@@H]1CCN(CC2CC2)[C@H]1Cc1ccccc1	3.57
CCC(CC)(CNC(=O)c1cccn1Cc1cccnc1)N(C)C	-53.6
O=C(CN1CCCC1Cn1cncn1)NCC1(c2ccccc2)CC1 (stereo unspecified)	4.74
Cc1nc(-c2ccc(S(=O)(=O)N3CCSCC3)cc2)co1	5.18
COc1cc(NC(=O)CCn2nc(-c3cccs3)oc2=O)cc(OC)c1	2.9

Compound	cytotoxicity at 10 µM [%]
COCCN(CCC#N)S(=O)(=O)c1ccc(F)cc1Cl	2.13
O=C(Cc1ccc(S(=O)(=O)C(F)F)cc1)N1CCCC1	-13.5
O=C(OCCNc1ncccn1)c1ccc(Br)s1	-2.64
OC(COCc1cccs1)CN1CCC(c2ccn[nH]2)CC1 (stereo unspecified)	-2.66
CN1CCC(Cc2noc(CC3CC3)n2)CC1	-9.96
CNS(=O)(=O)c1cccc(C(C)NCc2ccc(C)c(C)c2)c1 (stereo unspecified)	3.92
CCN(CC)c1ccc(CNC(=O)c2ccc(=O)[nH]n2)cn1	4.16
COc1ccc2c(ccn2CCCN)c1	-3.91
c1csc(NCc2n[nH]c3c2CCN(CC2CC2)C3)n1	-0.733
Cn1ncc2c(=O)[nH]c(CN3CCc4sccc4C3)nc21	-19
COc1ccc(Nc2c[nH]c(=O)[nH]c2=O)cc1	14.2
CN(C)C1CCCN(C(=O)NCCNC(=O)C2CCCC2)C1 (stereo unspecified)	-7.4
CCc1nc(C)sc1CN1CCc2[nH]nc(-c3ccc(F)c(F)c3)c2C1	5.57
CC(=O)N1CCC(C(=O)NCCc2c[nH]c3cc(C)ccc23)CC1	18.1
O=C(c1cnn[nH]1)N(CCCO)Cc1cccnc1	-2.48
O=C(CCC1CCCO1)NS(=O)(=O)c1ccc(Cl)cc1 (stereo unspecified)	-9.36
NC(=O)C1(c2cnccn2)CCCN1Cc1ccccn1 (stereo unspecified)	-6.36
CC(C)CCOc1ccc(C(C)NC(=O)CSCC(N)=O)cc1 (stereo unspecified)	10.5

Reference: ChEMBL document CHEMBL4513216, “Probing the Open Global Health Chemical Diversity Library for Multistage-Active Starting Points for Next-Generation Antimalarials” (ACS Infect Dis, 2020)
